Experimental data as given in ChEMBL document CHEMBL1129365, “Rational design of novel immunosuppressive drugs: analogues of azathioprine lacking the 6-mercaptopurine substituent retain or have enhanced immunosuppressive effects” (1996).
pEC50: −log10 of the molar value.

What was measured:
Format in all cases: functional
[1] = Inhibition of lymphocyte proliferation in vitro by 25 uM.; conditions: Homo sapiens
[2] = Percent inhibition against incorporation of [3H]-thymidine in Human mixed lymphocyte reaction at a concentration of 25 uM
[3] = Effective dose against inhibitory potency in Human mixed lymphocyte reaction; conditions: read-out: ED50 (the source's name)
How it was run: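 Human MLR: responder lymphocytes and mitomycin-C-treated stimulator lymphocytes, isolated on Ficoll-Metrizoate (10^5 each), cultured in triplicate in RPMI 1640 with 2 mM glutamine, 10 mM HEPES and 20% (final) pooled human AB serum plus drug. Incubation 5 days at 37 °C under 5% CO2/95% air. [3H]thymidine incorporation read; ED50 taken from a graph of ≥4 points, each the mean of 3–10 experiments.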

[4] = Percent inhibition against incorporation of [3H]thymidine in Human mixed lymphocyte reaction at a concentration of 10 uM.
[5] = Inhibition of human mixed leukocyte proliferation in vitro; Not determined.; conditions: read-out: ED50 (the source's name)
[6] = Percent inhibition against incorporation of [3H]thymidine in Human mixed lymphocyte reaction at a concentration of 50 uM.

Row | Structure (SMILES) | inhibition at 25 µM [1] [%] | inhibition at 25 µM [2] [%] | also measured
1 | Cn1cnc([N+](=O)[O-])c1Sc1nc2cc([N+](=O)[O-])ccc2[nH]1 | 2 | – | –
2 | Cc1ccc2[nH]c(Sc3c([N+](=O)[O-])ncn3C)nc2c1 | 86 | – | –
3 | COc1cc2nc(Sc3c([N+](=O)[O-])ncn3C)[nH]c2cc1OC | 94 | – | –
4 | Cn1cnc([N+](=O)[O-])c1Sc1ccccn1 | – | 76 | –
5 | Cn1cnc([N+](=O)[O-])c1SC1=NCCS1 | 100 | – | –
6 | Cn1cnc([N+](=O)[O-])c1Sc1nc2ccccc2[nH]1 | 90 | – | –
7 | COc1ccc(OC)c2[nH]c(Sc3c([N+](=O)[O-])ncn3C)nc12 | 41 | – | –
8 | Cc1cc(C)nc(Sc2c([N+](=O)[O-])ncn2C)n1 | 47 | – | –
9 | Cn1cnc([N+](=O)[O-])c1Sc1nc2ccccc2o1 | – | 87 | –
10 | Cn1cnc([N+](=O)[O-])c1Sc1ccccc1C(=O)O | – | 34 | –
11 | CCn1c(C)nc([N+](=O)[O-])c1Sc1nccn1C | 100 | – | pEC50 [3]: 5.54; inhibition at 10 µM [4]: 98%
12 | Cn1ccnc1Sc1c([N+](=O)[O-])ncn1C | 100 | – | pEC50 [3]: 5.50; inhibition at 10 µM [4]: 82%
13 | CCn1c(C)nc([N+](=O)[O-])c1Sc1nncn1C | 100 | – | pEC50 [3]: 5.60; inhibition at 10 µM [4]: 98%
14 | Cn1cnc([N+](=O)[O-])c1Sc1nc[nH]n1 | 58 | – | pEC50 [3]: 4.85
15 | Cn1cnc([N+](=O)[O-])c1Sc1ncc[nH]1 | 100 | – | pEC50 [3]: 5.55; inhibition at 10 µM [4]: 89%
16 | Cn1cnnc1Sc1c([N+](=O)[O-])ncn1C | 100 | – | pEC50 [3]: 5.57; inhibition at 10 µM [4]: 98%
17 | Cn1cnc([N+](=O)[O-])c1Sc1nccc(O)n1 | 29 | – | –
18 | Cn1cnc([N+](=O)[O-])c1Sc1ncccn1 | 47 | – | –
19 | Cn1cnc([N+](=O)[O-])c1Sc1[nH]cnc2nc(O)nc1-2 | – | 50 | pEC50 [5]: 4.62
20 | Cn1cnc([N+](=O)[O-])c1Sc1nc2ccccc2s1 | – | 27 | –
21 | Cc1cc(C)cc(Sc2c([N+](=O)[O-])ncn2C)c1 | – | 47 | –
22 | CCOC(=O)CSc1c([N+](=O)[O-])ncn1C | – | 65 | –
23 | Cn1cnc([N+](=O)[O-])c1Sc1ccccc1N | 21 | – | –
24 | Cn1cnc([N+](=O)[O-])c1Sc1nc2cc(Cl)c(F)cc2[nH]1 | – | – | inhibition at 50 µM [6]: 59%
25 | Cn1cnc([N+](=O)[O-])c1Sc1ncnc2[nH]cnc12 [AZATHIOPRINE] | – | 79 | pEC50 [3]: 5.10
